The results in this text go back to ChEMBL document CHEMBL4665652, “Discovery of novel quinoline sulphonamide derivatives as potent, selective and orally active RORγ inverse agonists” (Bioorg Med Chem Lett, 2019).

The target in data set [1] is Cytochrome P450 3A4 (Homo sapiens, UniProt P08684). The data set is described as follows: Drug metabolism assessed as CYP3A4 (unknown origin) mediated metabolite formation. In kind it is ADME.
Data set [2] concerns the target CYP2C9 (Homo sapiens, UniProt P11712). The experiment in a line: Inhibition of CYP2C9 (unknown origin) at 1 uM relative to control. In kind it is ADME.
Data set [3] can be described thus: Half life in mouse at 100 mg/kg, po. In kind it is ADME, organism-based. Conditions: in vivo. The gist of the method:
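Oral ascending-dose PK in mice at 100 mg/kg (ratios against 10 mg/kg), given as a suspension in 1% methylcellulose 400cp + 0.1% Poloxamer. Cmax, AUClast and t1/2 come from plasma profiles.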

Data set [4] can be described thus: Ratio of AUClast in mouse at 100 mg/kg, po to AUClast in mouse at 10 mg/kg, po. In kind it is ADME, organism-based. As to conditions: in vivo. The method in brief:
(§1)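 Mice dosed orally at 10, 30 or 100 mg/kg as a suspension in 1% methylcellulose 400cp + 0.1% Poloxamer (188). Tmax, Cmax, AUClast and oral t1/2 were taken from plasma concentration–time profiles. Ratios are the value at each dose over the value at 10 mg/kg.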

A short description of data set [5]: Half life in mouse at 30 mg/kg, po. As to conditions: in vivo. In kind it is ADME, organism-based. The gist of the method: as §1
Data set [6] in a line: Ratio of AUClast in mouse at 30 mg/kg, po to AUClast in mouse at 10 mg/kg, po. In kind it is ADME, organism-based. Conditions: in vivo. The method in brief:
as §1

Data set [7] can be described thus: Cmax in mouse at 30 mg/kg, po. As to conditions: in vivo. Also on record: route oral, dose 30 mg/kg. The data set is classed as ADME, organism-based. The method in brief: as §1
Data set [8] can be described thus: In vivo inverse agonist activity at RORgamma in MOG(35-55) peptide/PTX-induced mechanistic C57BL/6 mouse model assessed as anti-CD3 induced IL-10 level in serum at 100 mg/kg, po dosed for 5 days during MOG/PTX priming and followed by 45 mins prior to anti-CD3 challenge and measured after 2 hrs (reference value: -11%). The data set is classed as functional. Conditions: time 5 day. The gist of the method:
(§2)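 Mice immunized with mouse MOG35-55 peptide plus pertussis toxin. After 5 days, compound given orally as a suspension in methylcellulose 400cp + 1% poloxamer, 45 min before an anti-CD3 challenge. Circulating cytokines measured 2 h later. Comparison vs vehicle by Dunnett post test.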

Data set [9] can be described thus: In vivo inverse agonist activity at RORgamma in MOG(35-55) peptide/PTX-induced mechanistic C57BL/6 mouse model assessed as anti-CD3 induced IL-10 level in serum at 10 mg/kg, po dosed for 5 days during MOG/PTX priming and followed by 45 mins prior to anti-CD3 challenge and measured after 2 hrs (reference value: -11%). The data set is classed as functional. Conditions: time 5 day. The gist of the method: as §2

A short description of data set [10]: In vivo inverse agonist activity at RORgamma in MOG(35-55) peptide/PTX-induced mechanistic C57BL/6 mouse model assessed as anti-CD3 induced IL-2 level in serum at 100 mg/kg, po dosed for 5 days during MOG/PTX priming and followed by 45 mins prior to anti-CD3 challenge and measured after 2 hrs relative to control. The data set is classed as functional. As to conditions: time 5 day. The gist of the method: as §2

Data set [11] in a line: In vivo inverse agonist activity at RORgamma in MOG(35-55) peptide/PTX-induced mechanistic C57BL/6 mouse model assessed as anti-CD3 induced IL-2 level in serum at 30 mg/kg, po dosed for 5 days during MOG/PTX priming and followed by 45 mins prior to anti-CD3 challenge and measured after 2 hrs relative to control. In kind it is functional. Conditions: time 5 day. The gist of the method:
as §2

Data set [12] in a line: In vivo inverse agonist activity at RORgamma in MOG(35-55) peptide/PTX-induced mechanistic C57BL/6 mouse model assessed as anti-CD3 induced IL-2 level in serum at 10 mg/kg, po dosed for 5 days during MOG/PTX priming and followed by 45 mins prior to anti-CD3 challenge and measured after 2 hrs relative to control. As to conditions: time 5 day. In kind it is functional. The method in brief:
as §2

Data set [13] in a line: In vivo inverse agonist activity at RORgamma in MOG(35-55) peptide/PTX-induced mechanistic C57BL/6 mouse model assessed as anti-CD3 induced IL-6 level in serum at 100 mg/kg, po dosed for 5 days during MOG/PTX priming and followed by 45 mins prior to anti-CD3 challenge and measured after 2 hrs relative to control. In kind it is functional. As to conditions: time 5 day. The method in brief: as §2

Data set [14] can be described thus: In vivo inverse agonist activity at RORgamma in MOG(35-55) peptide/PTX-induced mechanistic C57BL/6 mouse model assessed as anti-CD3 induced IL-6 level in serum at 30 mg/kg, po dosed for 5 days during MOG/PTX priming and followed by 45 mins prior to anti-CD3 challenge and measured after 2 hrs relative to control. The data set is classed as functional. Conditions: time 5 day. The method in brief: as §2

The nature of data set [15]: In vivo inverse agonist activity at RORgamma in MOG(35-55) peptide/PTX-induced mechanistic C57BL/6 mouse model assessed as anti-CD3 induced IL-17F level in serum at 10 mg/kg, po dosed for 5 days during MOG/PTX priming and followed by 45 mins prior to anti-CD3 challenge and measured after 2 hrs relative to control. As to conditions: time 5 day. In kind it is functional. The method in brief:
as §2

The nature of data set [16]: In vivo inverse agonist activity at RORgamma in MOG(35-55) peptide/PTX-induced mechanistic C57BL/6 mouse model assessed as anti-CD3 induced IL-17A level in serum at 30 mg/kg, po dosed for 5 days during MOG/PTX priming and followed by 45 mins prior to anti-CD3 challenge and measured after 2 hrs relative to control. Conditions: time 5 day. The data set is classed as functional. The method in brief: as §2

Data set [17] can be described thus: In vivo inverse agonist activity at RORgamma in MOG(35-55) peptide/PTX-induced mechanistic C57BL/6 mouse model assessed as anti-CD3 induced IL-17A level in serum at 10 mg/kg, po dosed for 5 days during MOG/PTX priming and followed by 45 mins prior to anti-CD3 challenge and measured after 2 hrs relative to control. The data set is classed as functional. As to conditions: time 5 day. The method in brief: as §2

Data set [18] in a line: Unbound plasma clearance in mouse at 10 mg/kg, po or 1 mg/kg, iv. In kind it is ADME, organism-based. As to conditions: in vivo. The gist of the method:
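Mouse PK using two routes: iv at 1 mg/kg and po at 10 mg/kg. The po dose was a suspension in 1% methylcellulose 400cp + 0.1% Poloxamer 188. Unbound plasma clearance derived from the plasma profiles.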

Data set [19] can be described thus: Tmax in mouse at 10 mg/kg, po. The data set is classed as ADME, organism-based. As to conditions: in vivo. The method in brief: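 Mice dosed orally with an ascending-dose series at 10, 30 and 100 mg/kg. Compound given as a suspension in 1% methylcellulose 400cp + 0.1% poloxamer. Plasma Tmax taken from the concentration profiles. The Cmax ratio is expressed relative to the 10 mg/kg dose.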

A short description of data set [20]: Stability in mouse microsomes assessed as unbound intrinsic clearance. The data set is classed as ADME, Microsome. The gist of the method:
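Unbound intrinsic clearance measured in human and mouse liver microsomes, expressed in L/h/kg. Values are geometric means of at least two separate runs.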

A short description of data set [21]: In vivo inverse agonist activity at RORgamma in MOG(35-55) peptide/PTX-induced mechanistic C57BL/6 mouse model assessed as anti-CD3 induced IL-17F level in serum at 30 mg/kg, po dosed for 5 days during MOG/PTX priming and followed by 45 mins prior to anti-CD3 challenge and measured after 2 hrs relative to control. In kind it is functional. Conditions: time 5 day. The gist of the method:
as §2

In data set [22] the test system is Mus musculus. The experiment in a line: In vivo inverse agonist activity at RORgamma in po dosed MOG(35-55) peptide/PTX-induced mechanistic C57BL/6 mouse model assessed as anti-CD3 induced IL-17F level in serum dosed for 5 days during MOG/PTX priming and followed by 45 mins prior to anti-CD3 challenge and measured after 2 hrs relative to control. The data set is classed as functional, organism-based. Conditions: dose mg/kg 10-100, time 5.0 day. The method in brief:
as §2

Data set [23] has as its system Mus musculus. The data set is described as follows: In vivo inverse agonist activity at RORgamma in po dosed MOG(35-55) peptide/PTX-induced mechanistic C57BL/6 mouse model assessed as anti-CD3 induced IL-22 level in serum dosed for 5 days during MOG/PTX priming and followed by 45 mins prior to anti-CD3 challenge and measured after 2 hrs relative to control. In kind it is functional, organism-based. Conditions: dose mg/kg 10-100, time 5.0 day. The method in brief: as §2

What is called inhibition is the share of the control response that was lost under treatment. A high value points to strong suppression. Broadly, the half-life is the time needed for the level to fall by half in the phase considered. A low value points to fast loss. By Cmax is commonly meant the peak of the concentration-time curve. As a reminder, the Tmax is the time at which the peak concentration occurs.

CYP2C9, sequence (P11712 whole entry): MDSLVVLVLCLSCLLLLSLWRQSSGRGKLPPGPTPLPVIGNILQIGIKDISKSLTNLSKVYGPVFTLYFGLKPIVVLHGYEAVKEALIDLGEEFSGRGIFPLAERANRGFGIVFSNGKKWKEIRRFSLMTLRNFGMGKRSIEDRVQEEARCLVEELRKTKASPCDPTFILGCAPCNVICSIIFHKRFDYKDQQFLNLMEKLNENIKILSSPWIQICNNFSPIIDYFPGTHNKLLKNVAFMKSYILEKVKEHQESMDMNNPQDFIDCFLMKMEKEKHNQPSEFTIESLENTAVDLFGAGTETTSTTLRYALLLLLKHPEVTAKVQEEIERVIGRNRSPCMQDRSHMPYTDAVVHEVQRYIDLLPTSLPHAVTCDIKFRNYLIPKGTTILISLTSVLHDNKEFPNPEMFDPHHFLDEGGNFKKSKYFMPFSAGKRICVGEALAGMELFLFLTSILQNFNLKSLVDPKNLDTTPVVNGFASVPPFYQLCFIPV
Cytochrome P450 3A4, sequence (P08684 whole entry): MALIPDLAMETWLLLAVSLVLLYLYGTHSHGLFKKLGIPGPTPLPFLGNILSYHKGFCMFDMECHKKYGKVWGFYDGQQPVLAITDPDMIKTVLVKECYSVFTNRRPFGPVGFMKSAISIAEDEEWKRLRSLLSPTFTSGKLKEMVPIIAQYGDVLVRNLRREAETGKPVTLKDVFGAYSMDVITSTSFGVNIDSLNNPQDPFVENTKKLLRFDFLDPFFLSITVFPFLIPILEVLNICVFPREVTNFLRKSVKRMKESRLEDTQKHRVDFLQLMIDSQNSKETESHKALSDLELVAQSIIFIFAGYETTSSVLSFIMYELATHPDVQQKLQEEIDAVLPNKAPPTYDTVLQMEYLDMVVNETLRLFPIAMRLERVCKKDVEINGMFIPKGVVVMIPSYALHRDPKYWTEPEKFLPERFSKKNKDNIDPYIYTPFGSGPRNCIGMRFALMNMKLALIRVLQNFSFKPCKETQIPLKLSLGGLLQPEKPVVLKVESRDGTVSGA

Regarding `CNC(=O)[C@@H]1CCCN1S(=O)(=O)c1ccc(Cl)c(COc2cccc3c(-c4cncn4C)cc(C(C)C)nc23)c1Cl`, the Fm in data set [1] turned out to be 87%. This compound also registered an inhibition at 1 µM in data set [2] of 100%. For the same compound, the half-life in data set [3] is 2.2 h; in [5], 1 h. Moreover, the Ratio in data set [4] is reported as 58; in data set [6] it was 8.8. This compound also gave a Cmax in data set [7] of 11800 ng/mL. For the same compound, the Activity in [8] was 807%; in [9], -3%; in data set [10], -46%; in data set [11], -30%; in data set [12] it was -39%; in data set [13], -21%. The Activity in data set [14] is -56%; in data set [15], -20%; in data set [16], -52%; in [17], -23%; in [21], -49%; in [22] it was “Dose-dependent effect”. Further, in [23], the Activity entry was “Dose-dependent effect”. The CL free in data set [18] is 1620 mL/min/kg; in data set [20], 100 mL/min/kg. Further, the Tmax in data set [19] came out at 0.25 h.
